Experimental data as given in ChEMBL document CHEMBL2010760, “New insights into the structure-cytotoxicity relationship of spirostan saponins and related glycosides” (Bioorg Med Chem, 2012).
The source made the active and inactive calls. The calls are words filed in the database; no cut-off is given here.

Tests used:
HL-60 [1] = test: Cytotoxicity against human HL60 cells assessed as cell viability after 72 hrs by MTT assay; assay type: functional, cell-based; details: HL-60, 72 h
In short: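 HL-60 myeloid leukemia cells in RPMI 1640 with 10% heat-inactivated FBS, penicillin/streptomycin, 37 °C, 5% CO2. Exponentially growing cells (1 × 10⁴/well) exposed to 0.3–100 µM glycoside (100 mM DMSO stocks) for 72 h. MTT read at 570 nm. Survival taken as percent of control absorbance. IC50 from concentration–response curves fitted per experiment (DeLean equation). Triplicate determinations.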

HL-60 [2] = test: Induction of apoptosis in human HL60 cells assessed as morphological changes at 10 uM after 24 hrs by phase contrast microscopy; assay type: functional, cell-based
In short: (§1)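 HL-60 cells cultured in RPMI 1640/10% FBS at 37 °C, 5% CO2. Treated with 10 µM glycoside for 24 h. Representative fields examined by inverted phase contrast microscopy for morphology and growth.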

HL-60 [3] = test: Growth inhibition in human HL60 cells at 10 uM after 24 hrs by phase contrast microscopy; assay type: functional, cell-based; in short: as §1
HL-60 [4] = test: Induction of apoptosis in human HL60 cells assessed as condensed chromatin at 10 uM after 24 hrs by Hoechst 33258 staining method; assay type: functional, cell-based
In short: (§2)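 Nuclear chromatin condensation and fragmentation in HL-60 cells scored by fluorescent microscopy after Hoechst 33258 staining. Treated cells compared with control cells.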

HL-60 [5] = test: Induction of apoptosis in human HL60 cells assessed as fragmented chromatin at 10 uM after 24 hrs by Hoechst 33258 staining method; assay type: functional, cell-based; in short: as §2
HL-60 [6] = test: Induction of apoptosis in human HL60 cells assessed as increase in hypodiploid cells at sub-G1 fraction at 10 uM after 24 hrs by propidium iodide based flow cytometry relative to control; assay type: functional
In short: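 HL-60 cells incubated with 10 µM glycoside for 24 h, labelled with propidium iodide and analysed by flow cytometry. Hypodiploid (sub-G1) fraction compared with control cells.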

HL-60 [7] = test: Induction of apoptosis in human HL60 cells assessed as caspase 3/7 activation measuring cleavage of tetrapeptide DEVD-pNA at 1 to 10 uM after 24 hrs; assay type: functional, cell-based
In short: (§3)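 HL-60 cells treated with increasing glycoside concentrations and harvested at 24 h. Lysates assayed colorimetrically with DEVD-pNA (caspase-3/7), IETD-pNA (caspase-8) and LEHD-pNA (caspase-9). Activity expressed as fold increase over control, mean ± SE. Two independent experiments, each in duplicate.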

HL-60 [8] = test: Induction of apoptosis in human HL60 cells assessed as caspase 8 activation measuring cleavage of tetrapeptide IETD-pNA at 1 to 10 uM after 24 hrs; assay type: functional, cell-based; in short: as §3
HL-60 [9] = test: Induction of apoptosis in human HL60 cells assessed as caspase 9 activation measuring cleavage of tetrapeptide LEHD-pNA at 1 to 10 uM after 24 hrs; assay type: functional, cell-based; in short: as §3

C[C@@H]1CC[C@@]2(OC1)O[C@H]1C[C@H]3[C@@H]4CC=C5C[C@@H](O[C@@H]6O[C@H](CO)[C@@H](O[C@@H]7O[C@@H](C)[C@H](O)[C@@H](O)[C@H]7O)[C@H](O)[C@H]6O[C@@H]6O[C@@H](C)[C@H](O)[C@@H](O)[C@H]6O)CC[C@]5(C)[C@H]4CC[C@]3(C)[C@H]1[C@@H]2C [DIOSCIN]
IC50 (HL-60 [1]): 3.8 µM

C[C@@H]1CC[C@@]2(OC1)O[C@H]1C[C@H]3[C@@H]4CC[C@H]5C[C@@H](O[C@@H]6O[C@H](CO)[C@@H](O)[C@H](O)[C@H]6O[C@@H]6O[C@@H](C)[C@H](O)[C@@H](O)[C@H]6O)CC[C@]5(C)[C@H]4CC(=O)[C@]3(C)[C@H]1[C@@H]2C
IC50 (HL-60 [1]): > 100 µM

C[C@@H]1CC[C@@]2(OC1)O[C@H]1C[C@H]3[C@@H]4CC(=O)[C@@]5(O)C[C@@H](O[C@@H]6O[C@H](CO)[C@@H](O)[C@H](O)[C@H]6O)CC[C@]5(C)[C@H]4CC[C@]3(C)[C@H]1[C@@H]2C
IC50 (HL-60 [1]): > 100 µM

C[C@@H]1CC[C@@]2(OC1)O[C@H]1C[C@H]3[C@@H]4CC(=O)[C@@]5(O)C[C@@H](O[C@@H]6O[C@@H]7CO[C@@H](c8ccccc8)O[C@H]7[C@H](OC(=O)C(C)(C)C)[C@H]6O)CC[C@]5(C)[C@H]4CC[C@]3(C)[C@H]1[C@@H]2C
IC50 (HL-60 [1]): 3.3 µM

C[C@@H]1CC[C@@]2(OC1)O[C@H]1C[C@H]3[C@@H]4CC[C@H]5C[C@@H](O[C@@H]6O[C@H](CO)[C@@H](O[C@@H]7O[C@@H](C)[C@H](O)[C@@H](O)[C@H]7O)[C@H](O)[C@H]6O[C@@H]6O[C@@H](C)[C@H](O)[C@@H](O)[C@H]6O)CC[C@]5(C)[C@H]4CC(=O)[C@]3(C)[C@H]1[C@@H]2C
IC50 (HL-60 [1]): 4.3 µM

C[C@@H]1CC[C@@]2(OC1)O[C@H]1C[C@H]3[C@@H]4CC(=O)[C@@]5(O)C[C@@H](O[C@@H]6O[C@H](CO)[C@@H](O[C@@H]7O[C@@H](C)[C@H](O)[C@@H](O)[C@H]7O)[C@H](O)[C@H]6O[C@@H]6O[C@@H](C)[C@H](O)[C@@H](O)[C@H]6O)CC[C@]5(C)[C@H]4CC[C@]3(C)[C@H]1[C@@H]2C
IC50 (HL-60 [1]): > 100 µM

C[C@@H]1CC[C@@]2(OC1)O[C@H]1C[C@H]3[C@@H]4CC[C@H]5C[C@@H](O[C@@H]6O[C@H](CO[C@@H]7O[C@@H](C)[C@H](O)[C@@H](O)[C@H]7O)[C@@H](O[C@@H]7O[C@@H](C)[C@H](O)[C@@H](O)[C@H]7O)[C@H](O)[C@H]6O)CC[C@]5(C)[C@H]4CC(=O)[C@]3(C)[C@H]1[C@@H]2C
IC50 (HL-60 [1]): > 100 µM

C[C@@H]1CC[C@@]2(OC1)O[C@H]1C[C@H]3[C@@H]4CC[C@H]5C[C@@H](O[C@@H]6O[C@@H]7CO[C@@H](c8ccccc8)O[C@H]7[C@H](OC(=O)C(C)(C)C)[C@H]6O)CC[C@]5(C)[C@H]4CC(=O)[C@]3(C)[C@H]1[C@@H]2C
IC50 (HL-60 [1]): 45 µM

C[C@@H]1CC[C@@]2(OC1)O[C@H]1C[C@H]3[C@@H]4CC(=O)[C@@]5(O)C[C@@H](O[C@@H]6O[C@H](CO[C@@H]7O[C@@H](C)[C@H](O)[C@@H](O)[C@H]7O)[C@@H](O[C@@H]7O[C@@H](C)[C@H](O)[C@@H](O)[C@H]7O)[C@H](O)[C@H]6O)CC[C@]5(C)[C@H]4CC[C@]3(C)[C@H]1[C@@H]2C
IC50 (HL-60 [1]): > 100 µM

C[C@@H]1CC[C@@]2(OC1)O[C@H]1C[C@H]3[C@@H]4CC[C@H]5C[C@@H](O[C@@H]6O[C@H](CO)[C@@H](O)[C@H](O)[C@H]6O)CC[C@]5(C)[C@H]4CC(=O)[C@]3(C)[C@H]1[C@@H]2C
IC50 (HL-60 [1]): > 100 µM

C[C@@H]1CC[C@@]2(OC1)O[C@H]1C[C@H]3[C@@H]4CC(=O)[C@@]5(O)C[C@@H](O[C@@H]6O[C@H](COC(=O)C(C)(C)C)[C@@H](O)[C@H](OC(=O)C(C)(C)C)[C@H]6O)CC[C@]5(C)[C@H]4CC[C@]3(C)[C@H]1[C@@H]2C
IC50 (HL-60 [1]): 2.1 µM | Activity (HL-60 [2]): Active | growth inhibition (GI) (HL-60 [3]): Active | Activity (HL-60 [4]): Active | Activity (HL-60 [5]): Active | fold change (FC) (HL-60 [6]): 7 | Activity (HL-60 [7]): Active | Activity (HL-60 [8]): Active | Activity (HL-60 [9]): Active

C[C@@H]1CC[C@@]2(OC1)O[C@H]1C[C@H]3[C@@H]4CC[C@H]5C[C@@H](O[C@@H]6O[C@H](COC(=O)C(C)(C)C)[C@@H](O)[C@H](OC(=O)C(C)(C)C)[C@H]6O)CC[C@]5(C)[C@H]4CC(=O)[C@]3(C)[C@H]1[C@@H]2C
IC50 (HL-60 [1]): 12 µM

C[C@@H]1CC[C@@]2(OC1)O[C@H]1C[C@H]3[C@@H]4CC(=O)[C@@]5(O)C[C@@H](O[C@@H]6O[C@H](CO)[C@@H](O)[C@H](O)[C@H]6O[C@@H]6O[C@@H](C)[C@H](O)[C@@H](O)[C@H]6O)CC[C@]5(C)[C@H]4CC[C@]3(C)[C@H]1[C@@H]2C
IC50 (HL-60 [1]): 86.7 µM
